# High-throughput results as filed in PubChem.
# PGC1a Ac signal: raises PGC1a acetylation signal in U2OS cells; U2OS PGC1a acetylation AlphaScreen, overnight; activation, % at 15.6 µM; 350,000 tested, 0.21% active; AID 651723;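 active = every replicate reaching activation of at least 50%, whatever the mean replicate activation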;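 also: hits raise the AlphaScreen acetylation signal above neutral controls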
#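 System: flag-PGC1a/GCN5 U2OS cells / Input: 7000 cells/well / Compound: single test concentration per compound / Incubation: overnight compound treatment, 37 °C / Technique: AlphaScreen on lysates with anti-acetyl-lysine antibody, acceptor and donor beads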
# Numbers without * were called inactive. The full list was thinned out, with hits kept by preference.
SMILES,PGC1a Ac signal
Cc1cc(C)c(NC(=O)c2ccc(S(=O)(=O)N(C)C)cc2)c(C)n1,-50.4
NC(=O)c1ccc(NC(=O)C#Cc2ccccc2)cc1,202.5*
C=C1C(=O)O[C@H]2[C@H]1[C@@H](O)CC(=C)[C@@H]1CC(=O)[C@@H](C)[C@H]21,72.0*
CC(C)(O)c1cc(=O)sc2nc3ccccc3n12,-49.6
N#C/C(=C/c1ccc(OCc2ccc(C(=O)O)cc2)c(Br)c1)c1cccc(F)c1,-96.1
Cc1ccc(CNn2cnnc2SCC(=O)NC(C)(C)C)cc1,-42.4
CC1CCCN(Cc2c(O)ccc3c4c(c(=O)oc23)CCCC4)C1 (stereo unspecified),-49.4
Cc1ccc(CC2(C)C(=O)Nc3c(Cl)ccc(Cl)c32)cc1 (stereo unspecified),158.9*
CCCOc1ccccc1-n1sc2c(c1=S)-c1cc(OC)cc3c1N(C(=O)C3=O)C2(C)C,-49.0
N#C/C(=C(/O)c1ccco1)c1nc2ccccc2[nH]1,60.8*
COc1ccccc1C1c2ccc3ccccc3c2Oc2ncn(CCN(C)C)c(=N)c21 (stereo unspecified),58.0*
CSc1nc2c(c(=O)[nH]c(=O)n2C)n1Cc1ccccc1,-43.1
O=C(C[C@H]1CC[C@@H](NS(=O)(=O)c2ccc(F)cc2)[C@H](CO)O1)N1CCN(c2ccccc2)CC1,-49.7
COc1ccccc1-c1ccc(C2[C@@H]3CN(Cc4cccc(F)c4)C[C@H]2N3)cc1 (stereo partly specified),71.9*
C[C@@H]1CCCCO[C@H](CN(C)Cc2ccc(Cl)c(Cl)c2)[C@H](C)CN([C@@H](C)CO)C(=O)c2cc(NC(=O)Nc3ccc(F)cc3)ccc2O1,-43.1
COc1ccc(C(=O)NC(=S)N(C)Cc2ccccc2)cc1Br,-49.2
CCOC(=O)c1oc2nc3c(cc2c1N)COC(C)(C)C3,63.1*
CCCCN(CCCC)CCNC(=O)c1ccc2nc(-c3ccccc3NC(C)=O)c(=O)[nH]c2c1,-42.1
CC(C)C#Cc1ccc([C@@H]2[C@H]3CN(C(=O)NC4CCCC4)CC(=O)N3[C@H]2CO)cc1,-48.3
COC(C[C@H]1O[C@@H]1[C@H](O)[C@H](C)OCc1ccccc1)OC,-47.4
O=c1[nH][nH]c(-c2ccccc2)c1C=Nc1ccccc1Cl,-41.2
Cc1cc(N2CCN(C)CC2)ccc1NC(=O)c1c2c(nc3ccccc13)CCN(Cc1ccccc1)C2,-69.4
Cc1ccc(-c2ccc(C3[C@@H]4CN(C(=O)Nc5ccc(C(F)(F)F)cc5)C[C@H]3N4)cc2)cc1 (stereo partly specified),-69.7
CC1CCCN(Cc2c(O)ccc3c(=O)c(-c4nc5ccccc5s4)c(N)oc23)C1 (stereo unspecified),62.3*
Cc1ccc(Nc2nc(-c3c(C)nc4ncccn34)cs2)cc1,79.6*
SMILES,PGC1a Ac signal
CC1(Cc2ccc(Cl)cc2)C(=O)Nc2ccc(-c3cccnc3)cc21 (stereo unspecified),-45.9
Cc1sc2ncnc(N3CCC(C(=O)NNC(=O)COc4ccc(Cl)cc4)CC3)c2c1C,-45.9
CCn1c(C)c(C)c2cc(C(=O)NCCN3CCOCC3)ccc21,-46.1
O=C(CSc1nnc(-c2ccncc2)n1-c1ccc(Cl)cc1)NCc1cccs1,80.6*
O=C(COC(=O)c1ccccc1C(=O)c1ccc(Cl)c([N+](=O)[O-])c1)NC1CCCCCC1,160.2*
Cn1nnnc1Sc1ncnc2scc(-c3cc4ccccc4o3)c12,105.7*
CC1=C(C(=O)OCc2ccc3c(c2)OCO3)C(c2ccc(Cl)cc2)NC(=O)N1 (stereo unspecified),-43.3
COCCn1c(SC(C)C(=O)Nc2ncc(Cl)cc2Cl)nc2ccccc21 (stereo unspecified),-43.6
Cc1ccc(OCC(=O)N2CC(C)OC(C)C2)c([N+](=O)[O-])n1 (stereo unspecified),-42.8
COc1cccc(-c2ccc(C3[C@@H]4CN(C(=O)C5CC5)C[C@H]3N4)cc2)c1 (stereo partly specified),57.0*
CN1CCN(C(=O)CSc2nc(-c3cccs3)cc(-c3cccs3)c2C#N)CC1,60.9*
Cc1cccc2cc(CN(Cc3nnnn3Cc3ccco3)C3CCCC3)c3nnnn3c12,55.5*
N#C/C(=C/c1ccc(N2CCCCCC2)o1)c1ccc(F)cc1,91.1*
CC(C)CC#Cc1ccc([C@@H]2[C@H](CO)N3CCCCN(S(=O)(=O)Cc4ccccc4)C[C@@H]23)cc1,60.5*
O=C(Nc1ccc(F)cc1F)N1CCCN(c2ccc([N+](=O)[O-])cn2)CC1,94.1*
O=C(Cc1ccccn1)NCC[C@H]1CC[C@@H](NC(=O)Nc2ccc(C(F)(F)F)cc2)[C@@H](CO)O1,-101.6
C[C@H](CO)N1C[C@H](C)[C@H](CN(C)S(C)(=O)=O)Oc2ncc(-c3cc4ccccc4o3)cc2C1=O,-46.9
CC1=CC(=O)C=C(C)C1=NOS(=O)(=O)c1ccccc1,60.8*
